In ChEMBL document CHEMBL4689842, “EUbOPEN Chemogenomics Library wave 1” (2021):

Tested on: HEK-293T
Test: Multiplex assay against HEK293T;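 for Population Tubulin-Different-Phenotype (%): share of the cells with healthy nuclei that show this phenotype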
Type: toxicity, cell-based
Settings: human
How it was run: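 At seeding, live cells were stained with Hoechst33342, BioTracker Green Microtubule Cytoskeleton Dye, MitoTracker Red and Annexin V Alexa Fluor 680. After compound addition they were imaged on a CQ1 microscope at 37°C and 5% CO2, and CellPathfinder machine-learning gating sorted them into Hoechst high-intensity objects or normal cells, with normal cells further split into healthy, pyknosed or fragmented nuclei and pyknosed cells into mitotic or apoptotic. Tubulin, mitochondrial-mass and membrane-permeability phenotypes are given as per cents of cells with healthy nuclei.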

[1] = 12 h, 1 µM, compound concentration 1 uM, replicate 1
[2] = 12 h, 1 µM, compound concentration 1 uM, replicate 2
[3] = 12 h, 10 µM, compound concentration 10 uM, replicate 1
[4] = 12 h, 10 µM, compound concentration 10 uM, replicate 2
[5] = 24 h, 1 µM, compound concentration 1 uM, replicate 1
[6] = 24 h, 1 µM, compound concentration 1 uM, replicate 2
[7] = 24 h, 10 µM, compound concentration 10 uM, replicate 1
[8] = 24 h, 10 µM, compound concentration 10 uM, replicate 2
[9] = 48 h, 1 µM, compound concentration 1 uM, replicate 1
[10] = 48 h, 1 µM, compound concentration 1 uM, replicate 2
[11] = 48 h, 10 µM, compound concentration 10 uM, replicate 1
[12] = 48 h, 10 µM, compound concentration 10 uM, replicate 2

Compound: N#Cc1cccc(C(=O)Nc2cc(-c3ccccc3)nn2-c2ccccc2)c1
- Population Apoptotic (%) [1]: 48%
- Population Healthy Nuclei (%) [1]: 41%
- Population Hoechst High Intensity Objects (%) [1]: 13%
- Population Membrane Permeable-Phenotype (%) [1]: 2%
- Population Mitochondria Different-Phenotype (%) [1]: 85%
- Population Mitotic Cells (%) [1]: 51%
- Population Normal (%) [1]: 86%
- Population Pyknosed Nuclei (%) [1]: 49%
- Population Tubulin-Different-Phenotype (%) [1]: 64%
- Total Cell Count [1]: 315
- Population Apoptotic (%) [2]: 16%
- Population Fragmented Nuclei (%) [2]: 8%
- Population Healthy Nuclei (%) [2]: 42%
- Population Hoechst High Intensity Objects (%) [2]: 6%
- Population Membrane Permeable-Phenotype (%) [2]: 18%
- Population Mitochondria Different-Phenotype (%) [2]: 23%
- Population Mitotic Cells (%) [2]: 83%
- Population Normal (%) [2]: 93%
- Population Pyknosed Nuclei (%) [2]: 48%
- Population Tubulin-Different-Phenotype (%) [2]: 45%
- Total Cell Count [2]: 182
- Population Apoptotic (%) [3]: 73%
- Population Fragmented Nuclei (%) [3]: 8%
- Population Healthy Nuclei (%) [3]: 33%
- Population Hoechst High Intensity Objects (%) [3]: 14%
- Population Membrane Permeable-Phenotype (%) [3]: 5%
- Population Mitochondria Different-Phenotype (%) [3]: 97%
- Population Mitotic Cells (%) [3]: 26%
- Population Normal (%) [3]: 86%
- Population Pyknosed Nuclei (%) [3]: 57%
- Total Cell Count [3]: 300
- Population Apoptotic (%) [4]: 45%
- Population Fragmented Nuclei (%) [4]: 5%
- Population Healthy Nuclei (%) [4]: 25%
- Population Hoechst High Intensity Objects (%) [4]: 5%
- Population Membrane Permeable-Phenotype (%) [4]: 14%
- Population Mitochondria Different-Phenotype (%) [4]: 73%
- Population Mitotic Cells (%) [4]: 54%
- Population Normal (%) [4]: 94%
- Population Pyknosed Nuclei (%) [4]: 68%
- Population Tubulin-Different-Phenotype (%) [4]: 100%
- Total Cell Count [4]: 174
- Population Apoptotic (%) [5]: 45%
- Population Fragmented Nuclei (%) [5]: 9%
- Population Healthy Nuclei (%) [5]: 37%
- Population Hoechst High Intensity Objects (%) [5]: 12%
- Population Membrane Permeable-Phenotype (%) [5]: 4%
- Population Mitochondria Different-Phenotype (%) [5]: 61%
- Population Mitotic Cells (%) [5]: 54%
- Population Normal (%) [5]: 87%
- Population Pyknosed Nuclei (%) [5]: 53%
- Population Tubulin-Different-Phenotype (%) [5]: 51%
- Total Cell Count [5]: 328
- Population Apoptotic (%) [6]: 12%
- Population Fragmented Nuclei (%) [6]: 6%
- Population Healthy Nuclei (%) [6]: 53%
- Population Hoechst High Intensity Objects (%) [6]: 4%
- Population Membrane Permeable-Phenotype (%) [6]: 14%
- Population Mitochondria Different-Phenotype (%) [6]: 21%
- Population Mitotic Cells (%) [6]: 88%
- Population Normal (%) [6]: 95%
- Population Pyknosed Nuclei (%) [6]: 39%
- Population Tubulin-Different-Phenotype (%) [6]: 45%
- Total Cell Count [6]: 200
- Population Apoptotic (%) [7]: 65%
- Population Fragmented Nuclei (%) [7]: 7%
- Population Healthy Nuclei (%) [7]: 27%
- Population Hoechst High Intensity Objects (%) [7]: 15%
- Population Membrane Permeable-Phenotype (%) [7]: 4%
- Population Mitochondria Different-Phenotype (%) [7]: 97%
- Population Mitotic Cells (%) [7]: 34%
- Population Normal (%) [7]: 84%
- Population Pyknosed Nuclei (%) [7]: 65%
- Population Tubulin-Different-Phenotype (%) [7]: 95%
- Total Cell Count [7]: 309
- Population Apoptotic (%) [8]: 67%
- Population Fragmented Nuclei (%) [8]: 5%
- Population Healthy Nuclei (%) [8]: 31%
- Population Hoechst High Intensity Objects (%) [8]: 4%
- Population Membrane Permeable-Phenotype (%) [8]: 8%
- Population Mitochondria Different-Phenotype (%) [8]: 84%
- Population Mitotic Cells (%) [8]: 33%
- Population Normal (%) [8]: 95%
- Population Pyknosed Nuclei (%) [8]: 62%
- Population Tubulin-Different-Phenotype (%) [8]: 100%
- Total Cell Count [8]: 167
- Population Apoptotic (%) [9]: 46%
- Population Fragmented Nuclei (%) [9]: 11%
- Population Healthy Nuclei (%) [9]: 49%
- Population Hoechst High Intensity Objects (%) [9]: 15%
- Population Membrane Permeable-Phenotype (%) [9]: 4%
- Population Mitochondria Different-Phenotype (%) [9]: 29%
- Population Mitotic Cells (%) [9]: 53%
- Population Normal (%) [9]: 84%
- Population Pyknosed Nuclei (%) [9]: 38%
- Population Tubulin-Different-Phenotype (%) [9]: 44%
- Total Cell Count [9]: 415
- Population Apoptotic (%) [10]: 19%
- Population Fragmented Nuclei (%) [10]: 6%
- Population Healthy Nuclei (%) [10]: 77%
- Population Hoechst High Intensity Objects (%) [10]: 4%
- Population Membrane Permeable-Phenotype (%) [10]: 15%
- Population Mitochondria Different-Phenotype (%) [10]: 4%
- Population Mitotic Cells (%) [10]: 80%
- Population Normal (%) [10]: 95%
- Population Pyknosed Nuclei (%) [10]: 16%
- Population Tubulin-Different-Phenotype (%) [10]: 42%
- Total Cell Count [10]: 356
- Population Apoptotic (%) [11]: 53%
- Population Fragmented Nuclei (%) [11]: 14%
- Population Healthy Nuclei (%) [11]: 23%
- Population Hoechst High Intensity Objects (%) [11]: 11%
- Population Membrane Permeable-Phenotype (%) [11]: 5%
- Population Mitochondria Different-Phenotype (%) [11]: 78%
- Population Mitotic Cells (%) [11]: 46%
- Population Normal (%) [11]: 88%
- Population Pyknosed Nuclei (%) [11]: 62%
- Population Tubulin-Different-Phenotype (%) [11]: 100%
- Total Cell Count [11]: 332
- Population Apoptotic (%) [12]: 63%
- Population Fragmented Nuclei (%) [12]: 6%
- Population Healthy Nuclei (%) [12]: 42%
- Population Hoechst High Intensity Objects (%) [12]: 7%
- Population Membrane Permeable-Phenotype (%) [12]: 17%
- Population Mitochondria Different-Phenotype (%) [12]: 65%
- Population Mitotic Cells (%) [12]: 36%
- Population Normal (%) [12]: 92%
- Population Pyknosed Nuclei (%) [12]: 50%
- Population Tubulin-Different-Phenotype (%) [12]: 98%
- Total Cell Count [12]: 204
